According to ChEMBL document CHEMBL4359883, “4(1H)-quinolone derivatives overcome acquired resistance to anti-microtubule agents by targeting the colchicine site of β-tubulin” (Eur J Med Chem, 2019):
Activity calls are given as the source filed them. The calls are words filed in the database; no cut-off is given here.

Experiments:
Homo sapiens [1] = species on record: Homo sapiens; experiment: Induction of mitotic arrest in human KBtax cells assessed as increase in cyclin-B1 expression at 30 to 60 nM after 24 hrs by immunoblotting analysis; assay type: functional, cell-based
[2] = Toxicity in Balb/c mouse xenografted with human KBtax cells assessed as serum creatinine level at 8 mg/kg, ip administered 3 times per week and measured after 21 days (reference value: 0.22 +/- 0.02 mg/dl); assay type: organism-based; settings: in vivo, 504 h
[3] = Selectivity index, ratio of IC50 for human KBtax cells to IC50 for human KB cells; assay type: functional
Homo sapiens [4] = species on record: Homo sapiens; experiment: Induction of apoptosis in human KBtax cells assessed as cleaved caspase-9 at 30 to 60 nM after 24 hrs by immunoblotting analysis; assay type: functional, cell-based
MDA-MB-231 = experiment: Antiproliferative activity against human MDA-MB-231 cells assessed as reduction in cell viability after 72 hrs by MTS assay; assay type: functional, cell-based; settings: MDA-MB-231, 72 h
Summary of the method: (§1)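 Cells plated at 2000/well, cultured overnight, then exposed to a range of compound concentrations for 72 h. MTS reagent added for 1–4 h at 37 °C and absorbance read at 490 nm. Cultured in RPMI 1640 or DMEM with 10% heat-inactivated FBS under 5% CO2. Data are the mean of three determinations.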

[5] = Antiproliferative activity against human KBtax cells assessed as reduction in cell viability after 72 hrs by MTS assay; assay type: functional, cell-based; summary of the method: as §1
[6] = Toxicity in Balb/c mouse xenografted with human KBtax cells assessed as serum AST level at 8 mg/kg, ip administered 3 times per week and measured after 21 days (reference value: 94.2 +/- 12.5 IU/L); assay type: organism-based; settings: in vivo, 504 h
[7] = Selectivity index, ratio of IC50 for human CCRF-CEM/VBL cells to IC50 for human CCRF-CEM cells; assay type: functional
[8] = Antiproliferative activity against human CCRF-CEM/VBL cells assessed as reduction in cell viability after 72 hrs by MTS assay; assay type: functional, cell-based; summary of the method: as §1
Hs-578T = experiment: Antiproliferative activity against human Hs578T cells assessed as reduction in cell viability after 72 hrs by MTS assay; assay type: functional, cell-based; summary of the method: as §1
[9] = Selectivity index, ratio of IC50 for human KB/VCR cells to IC50 for human KB cells; assay type: functional
[10] = Antiproliferative activity against human KB/VCR cells assessed as reduction in cell viability after 72 hrs by MTS assay; assay type: functional, cell-based; summary of the method: as §1
BT-549 = experiment: Antiproliferative activity against human BT549 cells assessed as reduction in cell viability after 72 hrs by MTS assay; assay type: functional, cell-based; settings: BT-549, 72 h; summary of the method: as §1
NCI-H1975 [11] = experiment: Antiproliferative activity against human NCI-H1975 cells assessed as reduction in cell viability after 72 hrs by MTS assay; assay type: functional, cell-based; settings: NCI-H1975, 72 h; summary of the method: as §1
Homo sapiens [12] = experiment: Induction of apoptosis in human KBtax cells xenografted in Balb/c mouse at 8 mg/kg, ip administered 3 times per week and measured after 21 days by TUNEL staining based histological analysis; assay type: functional, organism-based
Summary of the method: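 1×10^7 KBtax cells injected subcutaneously into the right flank of 6-week-old BALB/c nude mice (n = 5 per group). Once tumors established, compound in DMSO given ip three times a week for 21 days. Tumor sections stained with H&E and by TUNEL.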

KB = experiment: Antiproliferative activity against human KB cells assessed as reduction in cell viability after 72 hrs by MTS assay; assay type: functional, cell-based; summary of the method: as §1
Homo sapiens [13] = species on record: Homo sapiens; experiment: Induction of apoptosis in human KBtax cells assessed as PARP cleavage at 30 to 60 nM after 24 hrs by immunoblotting analysis; assay type: functional, cell-based
[14] = Antiproliferative activity against human 37T cells assessed as reduction in cell viability after 72 hrs by MTS assay; assay type: functional, cell-based; summary of the method: as §1
CCRF-CEM = experiment: Antiproliferative activity against human CCRF-CEM cells assessed as reduction in cell viability after 72 hrs by MTS assay; assay type: functional, cell-based; summary of the method: as §1
CL1-0 [15] = experiment: Antiproliferative activity against human CL1-0 cells assessed as reduction in colony formation after 14 days by crystal violet staining based assay; assay type: functional, cell-based
Summary of the method: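 Seeded at 1000 cells/well, cultured overnight, then treated with 12.5–200 nM for 14 days. Colonies fixed in 3.7% paraformaldehyde, stained with 0.04% crystal violet and dissolved in DMSO, then absorbance read at 590 nm. Mean ± SD.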

SW-620 = experiment: Antiproliferative activity against human SW620 cells assessed as reduction in cell viability after 72 hrs by MTS assay; assay type: functional, cell-based; settings: SW-620, 72 h; summary of the method: as §1
COLO 205 = experiment: Antiproliferative activity against human COLO205 cells assessed as reduction in cell viability after 72 hrs by MTS assay; assay type: functional, cell-based; settings: COLO 205, 72 h; summary of the method: as §1
NCI-H1975 [16] = experiment: Induction of mitotic arrest in human NCI-H1975 cells assessed as cyclin A at 40 to 80 nM after 24 hrs by immunoblotting analysis; assay type: functional, cell-based
CL1-0 [17] = experiment: Induction of cell cycle arrest in human CL1-0 cells assessed as accumulation at mitotic phase after 24 hrs by high content imaging analysis; assay type: functional, cell-based
Summary of the method: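 Cells exposed for 24 h, stained for phospho-histone H3 (S10), and imaged by high-content imaging. Mitotic index taken as the fraction of p-HH3-positive cells. Mean ± SD.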

Tubulin (Homo sapiens) [18] = molecular target: T1, Tubulin (Homo sapiens) (UniProt P68371+Q9H4B7+P0DPH7+P68366+Q13509+Q71U36+P04350+Q3ZCM7+P07437+P68363+Q9BQE3+Q6PEY2+Q13885+Q9BVA1+Q9BUF5); experiment: Binding affinity to tubulin (unknown origin) assessed as increase in Beta-col fragment production at 100 uM after 30 mins by coomassie brilliant blue staining based trypsin proteolysis assay; assay type: protein-complex assay
Summary of the method: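 Tubulin (1 mg/mL) preincubated with 100 µM compound for 30 min at 30 °C in 0.1 M MES, 1 mM MgCl2, 1 mM EGTA, pH 6.9. Trypsin added at 25 µg/mL (1:40 w/w) for 10 min on ice. Fragments resolved on 15% SDS-PAGE, stained with Coomassie and quantified by densitometry.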

CL1-0 [19] = experiment: Induction of mitotic arrest in human CL1-0 cells assessed as increase in cyclin B1 expression at 20 to 40 nM after 24 hrs by immunoblotting analysis; assay type: functional, cell-based
IGROV-1 = experiment: Antiproliferative activity against human IGROV1 cells assessed as reduction in cell viability after 72 hrs by MTS assay; assay type: functional, cell-based; settings: IGROV-1, 72 h; summary of the method: as §1
Tubulin (Homo sapiens) [20] = molecular target: T1, Tubulin (Homo sapiens); experiment: Binding affinity to tubulin (unknown origin) assessed as increase complex formation with compound by SPR analysis; assay type: protein-complex assay
Summary of the method: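 Biotin-tubulin (50 µg/mL) captured on a streptavidin chip to about 3,000 RU, with remaining sites blocked by biocytin and a free flow cell as reference. Compound injected at different concentrations in HBS-EP+ (pH 7.4) at 25 °C. KD obtained from steady-state fitting.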

CL1-0 [21] = experiment: Induction of morphological changes in human CL1-0 cells assessed as disruption of mitotic spindle arrangement at 20 nM after 6 hrs by DAPI staining based confocal microscopic analysis; assay type: functional, cell-based
Summary of the method: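 Cells exposed for 6 h, fixed in 3.7% paraformaldehyde, permeabilized with 0.1% Triton X-100. Stained with anti-α-tubulin (1:1000) overnight at 4 °C, FITC secondary 1 h at 37 °C, nuclei counterstained with DAPI. Imaged by confocal laser scanning microscopy.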

IC50 (MDA-MB-231) | IC50 (BT-549) | IC50 (NCI-H1975 [11]) | IC50 (KB) | IC50 (CCRF-CEM) | Structure (SMILES) | Ratio IC50 [3] | IC50 [5] | Ratio IC50 [7] | IC50 [8] | IC50 (Hs-578T) | Ratio IC50 [9] | IC50 [10] | IC50 [14] | also measured
35 nM | 21 nM | 24 nM | 34 nM | 20 nM | CCOC(=O)c1ccc2[nH]c(-c3cccc(F)c3)cc(=O)c2c1 | 0.88 | 30 nM | 0.8 | 16 nM | 34 nM | 1 | 35 nM | 22 nM | Activity (Homo sapiens [1]): Active; Activity [2]: 0.26 mg/dL; Activity (Homo sapiens [4]): Active; Activity [6]: 120.7 IU/L; Activity (Homo sapiens [12]): Active; Activity (Homo sapiens [13]): Active
55 nM | 33 nM | 33 nM | 37 nM | 45 nM | CCOC(=O)c1ccc2nc(-c3ccccc3)cc(O)c2c1 | 0.81 | 30 nM | 0.97 | 44 nM | 41 nM | 1 | 37 nM | 34 nM | Activity (CL1-0 [15]): Active; IC50 (SW-620): 35 nM; IC50 (COLO 205): 57 nM; Activity (NCI-H1975 [16]): inactive; Activity (CL1-0 [17]): Dose-dependent effect; Activity (Tubulin (Homo sapiens) [18]): Active; Activity (CL1-0 [19]): Active; IC50 (IGROV-1): 84 nM; Activity (Tubulin (Homo sapiens) [20]): Dose-dependent effect; Activity (CL1-0 [21]): Active
